Assay outcomes deposited in PubChem by several laboratories.
SMARCA2 activ: increases SMARCA2 function in MMTV reporter cells; MG213 cells, MMTV-luciferase reporter, dexamethasone, overnight; actives 1% (n = 370,000); AID 652017; activation, % at 9.1 µM; in the data active = activation above about 7.8%;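 note: 0% = vehicle wells and 100% = reference activator wells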
MC4R antag cAMP: antagonists of human melanocortin 4 receptor (MC4R); P32245; MC4R-expressing cells, MTII-stimulated cAMP, LANCE TR-FRET; inhibition, % at 6.5 µM; actives 0.48% (n = 360,000); AID 540295;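 active = inhibition above its plate's cutoff, the mean of tested wells on that plate plus 3 SD, cut at about 29% in these data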;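 note: 0% = Melanotan II alone and 100% = Melanotan II plus saturating MCL0020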
Target sequence (P32245 whole entry, looked up): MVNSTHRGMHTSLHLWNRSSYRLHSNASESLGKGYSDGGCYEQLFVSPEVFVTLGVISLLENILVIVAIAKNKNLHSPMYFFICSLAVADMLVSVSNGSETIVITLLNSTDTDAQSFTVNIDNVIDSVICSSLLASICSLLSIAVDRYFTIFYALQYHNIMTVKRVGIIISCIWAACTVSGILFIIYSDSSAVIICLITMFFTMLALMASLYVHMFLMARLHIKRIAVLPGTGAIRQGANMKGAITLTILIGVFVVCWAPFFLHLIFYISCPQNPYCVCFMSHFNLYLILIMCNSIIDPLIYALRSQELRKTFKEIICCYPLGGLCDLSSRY
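material = U2OS cells stably expressing human melanocortin 4 receptor (MC4R) | also added = Melanotan II challenge | dosing = single nominal compound dose of 6.5 µM | detection = TR-FRET with Eu-cAMP and labeled anti-cAMP, 671 nm | replication = singlicate | timing = compound 30 min, challenge 1 h, detection 1 h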
CFTR F508del cor: CFTR F508del correction in bronchial cells. CFBE cells, YFP halide quenching; stimulated with forskolin plus potentiator P3; % fluorescence drop versus neutral controls. activity (quench increase), % at 7.58 µM. actives 0.36% (n = 350,000). AID 720511;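 active = mean added fluorescence quench of at least 8% versus neutral control, with both replicates also reaching 8%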;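 note: cells transiently co-express mutant CFTR-F508del with the halide-sensitive YFP; corrector assay measuring rescue of mutant channel to the surface after 24 h compound exposure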
MC4R ag barr: agonists of human melanocortin 4 receptor (MC4R) beta-arrestin; AID 540308; U2OS MC4R beta-arrestin complementation, luminescence; percent of melanotan II response, DMSO zero; actives 0.98% (n = 360,000); activation, % at 8.9 µM;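 active = activation above a per-plate cutoff, the mean activation of sample wells on that plate plus 3 SD, cut at about 8% in these data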
MC4R barr ag: human MC4R beta-arrestin agonism confirmation; shares compounds with MC4R ag barr; U2OS MC4R beta-arrestin recruitment, luminescence; scaled DMSO 0%, Melanotan II 100%; activation, % at 8.9 µM; actives 31% (n = 2,400); AID 602192;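 active = mean activation across replicates above the hit cutoff set in the earlier primary screen, cut at about 8% in these data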
MOR-DOR barr ag: OPRM1-OPRD1 heterodimer agonism counter-screen; shares compounds with MC4R ag barr; U2OS PathHunter beta-arrestin, beta-gal luminescence; percent of deltorphin B response, DMSO zero; activation, % at 9.2 µM; actives 5.8% (n = 2,400);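 active = mean activation across replicates exceeds the hit threshold derived in the earlier primary screen, cut at about 18% in these data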;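 note: 100% = deltorphin B at 0.9 µM final and 0% = DMSO alone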
* = called active by the depositor; / = no result shown; ! = repeats disagree. This is a sample that favours compounds with a hit; in the whole collection about 2.1% have one here.

SMILES | SMARCA2 activ | MC4R antag cAMP | CFTR F508del cor | MC4R ag barr | MC4R barr ag | MOR-DOR barr ag
Cc1ccc(C(=O)N/N=C\c2ccc(-c3ccc(Cl)c(Cl)c3)o2)cn1 | -3 | -7 | -33 | 11* | 8.4* | 6
Cc1ccc(NC(=O)CCNC(=O)c2ccccc2Cl)cc1S(=O)(=O)N1CCOCC1 | 3 | 7 | 0 | -1 | / | /
COc1ccc(C(=O)CCC(=O)NCCc2c[nH]c3ccccc23)cc1OC | -2 | 4 | -2 | -1 | / | /
O=C(/C=C/c1cc2ccccc2o1)c1ccccc1O | 6 | 20 | -1 | 15* | 2 | 3
CSc1nc(N)nc(SCC(=O)c2ccc(C)cc2)c1C#N | 3 | -16 | / | 21* | 22* | 4
Cc1cccc2c(N=Nc3ccccc3)c(O)[nH]c12 | 3 | -3 | 1 | 15* | 1 | 2
CNC(=O)C[C@H]1CC[C@H]2[C@@H](COC[C@@H](O)CN2C(=O)c2ccc3c(c2)OCO3)O1 | / | / | 1 | / | / | /
O=C(Nc1ccc(-c2nc3ccccc3[nH]2)cc1)c1ccccc1NS(=O)(=O)c1ccc(F)cc1 | -2 | 25 | / | 15* | 6 | 2
CN1c2ccc(-c3ccccc3F)cc2[C@@H]2[C@@H](CCN2S(=O)(=O)c2ccccc2)[C@H]1CO | / | / | 1 | / | / | /
CC(OC(=O)/C(C#N)=C/c1ccc(N(C)C)cc1)C(=O)N(C)c1ccccc1 (configuration not stated) | -2 | -2 | 0 | -3 | / | /
COc1ccc(Cn2c(C)nc3c(c2=O)c2nc4ccccc4nc2n3Cc2ccco2)cc1 | -2 | 19 | -2 | 11* | -3 | 2
Cc1ccc2nc(SCC(=O)c3c[nH]c4ccccc34)[nH]c2c1 | 2 | -2 | 0 | 12* | 5 | 4
COC(=O)c1sc(NC(=O)/C=C/c2ccc(C)o2)nc1C | 6 | -1 | / | 12* | 4 | 1
COc1cccc(CNC(=O)C[C@@H]2C=C[C@H](NC(=O)C3CCC3)[C@@H](CO)O2)c1 | / | / | 2 | / | / | /
Cc1ccc(S(=O)(=O)N(C)Cc2ccc(C(=O)N/N=C/c3ccc(OC(F)F)cc3)cc2)cc1 | -1 | -1 | -4 | 25* | 3 | 12
CN1CCN(C(=O)C[C@H]2CC[C@@H]3[C@@H](COc4ccc(NC(=O)C5CCCCC5)cc4C(=O)N3C)O2)CC1 | / | / | 2 | / | / | /
COc1ccc(S(=O)(=O)N2CCCCN3[C@@H](CO)[C@H](c4ccc(C#CCC(C)C)cc4)[C@@H]3C2)cc1 | / | / | 0 | / | / | /
Cc1ccc(NC(=O)Cn2c(/C=C/c3ccccc3)nc3ccccc32)cc1C | 4 | 14 | / | 17* | -1 | /
OC(CNCCc1ccc(C(F)(F)F)cc1)COc1ccc2ccccc2c1 (configuration not stated) | 0 | 6 | 0 | 12* | 9.4* | 7
COc1ccc(S(=O)(=O)Nc2ccc3c(c2)CC(=O)N([C@@H](C)CO)C[C@H](C)[C@@H](CN(C)CC2CCCCC2)O3)cc1 | / | / | 2 | / | / | /
COCCNc1nc2cc(-c3cccc(C(F)(F)F)c3)sc2c(=O)n1C | -2 | -2 | -1 | 1 | / | /
CCCC(=O)Nc1ccc(-c2csc(N/N=C\c3ccncc3)n2)cc1 | 0 | 11 | 1 | 19* | 3 | 8
N#C/C(=C(/O)COC(=O)CSc1ccc(Cl)cc1)c1nc2ccccc2[nH]1 | 1 | 3 | -1 | 9.7* | -4 | 4
O=C(c1ccc2c(c1)C(=O)N(CCCO)C2=O)c1ccc2c(c1)C(=O)N(CCCO)C2=O | 1 | 0 | / | -1 | / | /
C=C[C@H](COC(C)=O)N(C(=O)OC(C)(C)C)S(=O)(=O)c1ccc(Br)cc1 | / | / | 1 | / | / | /
SMILES | SMARCA2 activ | MC4R antag cAMP | CFTR F508del cor | MC4R ag barr | MC4R barr ag | MOR-DOR barr ag
C[C@H]1CN([C@@H](C)CO)C(=O)c2cc(C#Cc3cccnc3)cnc2O[C@@H]1CN(C)Cc1ccc(F)cc1 | / | / | 2 | / | / | /
COc1ccccc1NC(=O)N[C@H]1C=C[C@@H](CC(=O)N2CCC(Cc3ccccc3)CC2)O[C@@H]1CO | / | / | -1 | / | / | /
O=C(Nc1cccnc1Cl)c1cc2c(s1)-c1ccccc1OC2 | 7 | 11 | -2 | 4 | / | /
COc1ccc(-c2cc(NC=O)c3ncc(-c4cccc(C(C)=O)c4)n3c2)cc1 | 0 | 11 | -2 | 13* | 13* | 2
CCCNC(=O)C[C@@H]1CC[C@H]2[C@H](COc3ccc(NC(=O)NCCC)cc3C(=O)N2C)O1 | / | / | 3 | / | / | /
COc1ccc(OCc2nn3c(-c4cccc(OC)c4)nnc3s2)cc1 | -1 | 7 | / | 11* | 4 | 3
CCC(C)(C)NC(=O)C(c1ccc(C)cc1)N(Cc1ccco1)C(=O)Cn1nnc2ccccc21 (configuration not stated) | -4 | -2 | / | 9.9* | 3 | 5
C[C@H](CO)N1C[C@H](C)[C@@H](CN(C)S(=O)(=O)c2ccc(Cl)cc2)OCCCC[C@H](C)Oc2ccc(N(C)C)cc2C1=O | / | / | -1 | / | / | /
N#Cc1sc2nc(-c3cccs3)cc(-c3ccc(F)cc3)c2c1N | 3 | 26 | / | 35* | 19* | 6
Nc1nonc1-c1nc2ccccc2n1Cc1ccc(Cl)cc1 | -5 | -6 | / | 11* | -1 | 5
CC(/C=C/C=C/c1ccccc1)=N/NC(=O)CNc1ccc(C)cc1 | 1 | -18 | 4 | 14* | 1 | 3
CO[C@H]1O[C@H](CO)[C@@H](OC(=O)Nc2cccc(F)c2)[C@H](OC(=O)Nc2ccc3c(c2)OCO3)[C@H]1OC(=O)Nc1ccc2c(c1)OCO2 | / | / | -2 | / | / | /
O=C(O)C[C@@H]1C=C[C@H](NC(=O)CCN2CCCCC2)[C@@H](CO)O1 | / | / | -1 | / | / | /
CC(C)(C)Sc1ccc(/C=N/O)cc1[N+](=O)[O-] | 5 | -19 | -1 | 1 | / | /
COc1cc(/C=N/NC(=O)c2ccncc2)ccc1OC(=O)c1ccccc1Cl | -1 | 8 | -2 | 3 | / | /
COc1ccc(C(=O)CSc2nnc(-c3cc(C)cc(C)c3)o2)cc1 | -4 | 10 | -3 | 9.8* | 8 | 6
CSCCC(NC(=O)c1ccc([N+](=O)[O-])cc1Cl)C(=O)OCC(=O)NC(=O)CN1CCCC1=O (configuration not stated) | 7 | 1 | -3 | -3 | / | /
O=C(NCCc1ccc(F)cc1)Nc1ccc2c(c1)OCO2 | 3 | 9 | 1 | -1 | / | /
COc1cc(SC)ccc1C(=O)Nc1ccccc1C#N | 6 | -2 | / | 12* | 7 | 4
COc1cc(-c2cc(NC=O)c3ncc(-c4ccc(C(C)=O)cc4)n3c2)cc(OC)c1OC | 4 | -1 | 1 | 26* | 18* | 2
NC(Cc1ccc(C(F)(F)F)cc1)c1csc(Nc2ccc(C(=O)c3ccccc3)cc2)n1 (configuration not stated) | -4 | 7 | 1 | 13* | 14* | 14
Cc1ccc(-c2cc(-c3ccccc3[N+](=O)[O-])[nH]n2)c(O)c1 | -1 | 10 | 3 | 4 | / | /
O=c1[nH]c(-c2ccc(-c3cccc(Cl)c3)o2)nc2ccccc12 | 5 | -3 | -3 | 13* | -2 | 2
